Assay results from ChEMBL document CHEMBL1138928, “Toward orthopoxvirus countermeasures: a novel heteromorphic nucleoside of unusual structure” (J Med Chem, 2006).

What was measured:
Vaccinia virus = test: Antiviral activity against vaccinia virus in HFF cells by plaque reduction assay; format: functional, organism-based; conditions: Orthopoxvirus vaccinia
Cowpox virus [1] = test: Antiviral activity against TK+ cowpox virus delta crmA in HFF cells; format: functional, organism-based
HFF = test: Cytotoxicity against HFF cells by neutral red uptake assay; format: functional; conditions: Homo sapiens
Procedure, shortened: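 Uninfected HFF cells are incubated with various drug concentrations for 7 days at 37 °C. Viability is read by Neutral Red uptake. CC50 is the concentration that reduces uptake by 50%.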

Cowpox virus [2] = test: Antiviral activity against TK- cowpox virus TK:GFP lacZ in HFF cells; format: functional, organism-based
Cowpox virus [3] = test: Antiviral activity against cowpox virus in HFF cells by plaque reduction assay; format: functional, organism-based

Structure (SMILES)	EC50 (Vaccinia virus)	EC50 (Cowpox virus [1])	CC50 (HFF)	EC50 (Cowpox virus [2])	EC50 (Cowpox virus [3])
N#CC1=C(N)OC2=C(C(=O)CCC2)C1c1cn([C@H]2C[C@@H](O)[C@@H](CO)O2)c(=O)[nH]c1=O (stereo not given in full)	4.6 µM	0.8 µM	> 300 µM	28 µM	2 µM
Nc1ccn(C[C@@H](CO)OCP(=O)(O)O)c(=O)n1 [CIDOFOVIR]	24 µM	3.3 µM	> 317 µM	5.2 µM	40 µM
O=c1[nH]c(=O)n([C@H]2C[C@H](O)[C@@H](CO)O2)cc1I [IDOXURIDINE]	6 µM	0.4 µM	> 260 µM	27 µM	2 µM
